Legend:
Type in all cases: functional
CCRF-CEM = test: Growth inhibition of human CCRF-CEM cells after 48 hrs; conditions: for CC50: read-out: LC50 (the source's name)
Summary of the method: (§1)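 NCI in vitro disease-oriented human tumor cell line screen. Compounds passing a one-dose primary assay (MCF-7, NCI-H460, SF-268; pass = growth of any line reduced to 32% or less) were tested on the 60-line panel over a 5-log dose range. Compounds were dissolved in DMSO, with under 1% DMSO in final dilutions, and tested in duplicate at 6×10^4 cells/ml. Cells were incubated at 37 °C in 5% CO2 for 48 h, then diluted 10-fold in saline and counted with a Coulter counter, with counts corrected for dilution. Controls held PBS/DMSO at identical dilutions. GI50 was reported per line and as subpanel/full-panel mean-graph midpoint.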

HL-60(TB) = test: Growth inhibition of human HL-60(TB) cells after 48 hrs; conditions: HL-60, 48 h; for CC50: read-out: LC50 (the source's name)
Summary of the method: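 NCI 60-cell-line screen over a 5-log dose range. Compounds were dissolved in DMSO, final DMSO under 1%. Duplicate wells were seeded at 6×10^4 cells/ml, with PBS/DMSO vehicle controls at identical dilutions. Cells were incubated 48 h at 37 °C in humidified 5% CO2, diluted 10-fold in saline, and counted by Coulter counter with dilution correction. GI50 read-out.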

K562 = test: Growth inhibition of human K562 cells after 48 hrs; conditions: K562, 48 h; summary of the method: as §1
RPMI-8226 = test: Growth inhibition of human RPMI8226 cells after 48 hrs; conditions: RPMI-8226, 48 h; for CC50: read-out: LC50 (the source's name); summary of the method: as §1
SF-539 = test: Growth inhibition of human SF539 cells after 48 hrs; conditions: SF-539, 48 h; for CC50: read-out: LC50 (the source's name); summary of the method: as §1
SK-MEL-2 = test: Growth inhibition of human SK-MEL-2 cells after 48 hrs; conditions: SK-MEL-2, 48 h; summary of the method: as §1
UACC-257 = test: Growth inhibition of human UACC257 cells after 48 hrs; conditions: UACC-257, 48 h; summary of the method: as §1
MCF7 = test: Growth inhibition of human MCF7 cells after 48 hrs; conditions: MCF7, 48 h; for CC50: read-out: LC50 (the source's name); summary of the method: as §1
T47D = test: Growth inhibition of human T47D cells after 48 hrs; summary of the method: as §1
[1] = Growth inhibition of human leukemia cells after 48 hrs; conditions: Leukemia cell; for CC50: read-out: LC50 (the source's name); summary of the method: as §1
NSCLC = test: Growth inhibition of human NSCLC cells after 48 hrs; summary of the method: as §1
[2] = Growth inhibition of human Colon cancer cells after 48 hrs; conditions: Cancer cell lines; summary of the method: as §1
[3] = Growth inhibition of human CNS cancer cells after 48 hrs; conditions: Cancer cell lines; for CC50: read-out: LC50 (the source's name); summary of the method: as §1
[4] = Growth inhibition of human melanoma cells after 48 hrs; conditions: Melanoma cell; summary of the method: as §1
[5] = Growth inhibition of human ovarian cancer cells after 48 hrs; conditions: Cancer cell lines; summary of the method: as §1
[6] = Growth inhibition of human renal cancer cells after 48 hrs; conditions: Cancer cell lines; for CC50: read-out: LC50 (the source's name); summary of the method: as §1
[7] = Growth inhibition of human prostate cancer cells after 48 hrs; conditions: Cancer cell lines; for CC50: read-out: LC50 (the source's name); summary of the method: as §1
[8] = Growth inhibition of human breast cancer cells after 48 hrs; conditions: Cancer cell lines; summary of the method: as §1

O=S(=O)(Nc1nccs1)c1ccc(Nc2nc(-c3cccs3)nc3ccc(I)cc23)cc1
GI50 (CCRF-CEM): 2 µM
TGI (CCRF-CEM): 4 µM
CC50 (CCRF-CEM): 9 µM
GI50 (HL-60(TB)): 32 µM
TGI (HL-60(TB)): 80 µM
CC50 (HL-60(TB)): > 100 µM
GI50 (K562): 38 µM
LC50 (concentration killing 50% of cells) (K562): > 100 µM
TGI (K562): > 100 µM
GI50 (RPMI-8226): 1 µM
TGI (RPMI-8226): 3 µM
CC50 (RPMI-8226): 8 µM
GI50 (SF-539): 32 µM
TGI (SF-539): 60 µM
CC50 (SF-539): > 100 µM
GI50 (SK-MEL-2): 22 µM
LC50 (SK-MEL-2): > 100 µM
TGI (SK-MEL-2): 47 µM
GI50 (UACC-257): 0.04 µM
LC50 (UACC-257): 95 µM
TGI (UACC-257): 28 µM
GI50 (MCF7): 26 µM
TGI (MCF7): > 100 µM
CC50 (MCF7): > 100 µM
GI50 (T47D): 15 µM
LC50 (T47D): > 100 µM
TGI (T47D): 51 µM
GI50 [1]: 21.7 µM
TGI [1]: 59.2 µM
CC50 [1]: 69.4 µM
GI50 (NSCLC): 23.3 µM
LC50 (concentration killing 50% of cells) (NSCLC): 92.4 µM
TGI (NSCLC): 65.2 µM
GI50 [2]: 24.3 µM
LC50 [2]: 87.3 µM
TGI [2]: 61.1 µM
GI50 [3]: 27.7 µM
TGI [3]: 68.3 µM
GI50 [4]: 18.9 µM
LC50 (lethal concentration 50%) [4]: 92.1 µM
TGI [4]: 45.5 µM
GI50 [5]: 25.8 µM
TGI [5]: 68.9 µM
GI50 [6]: 28.3 µM
TGI [6]: 79.6 µM
GI50 [7]: 13.9 µM
TGI [7]: 35.9 µM
CC50 [7]: 73 µM
GI50 [8]: 25.9 µM
TGI [8]: 74.9 µM

O=C(Nn1c(-c2cccs2)nc2ccc(I)cc2c1=O)c1ccccc1
GI50 (CCRF-CEM): 39 µM
TGI (CCRF-CEM): > 100 µM
CC50 (CCRF-CEM): > 100 µM
GI50 (HL-60(TB)): 34 µM
TGI (HL-60(TB)): > 100 µM
CC50 (HL-60(TB)): > 100 µM
GI50 (K562): 44 µM
LC50 (concentration killing 50% of cells) (K562): > 100 µM
TGI (K562): > 100 µM
GI50 (RPMI-8226): 23 µM
TGI (RPMI-8226): 58 µM
CC50 (RPMI-8226): > 100 µM
GI50 (SF-539): 30 µM
TGI (SF-539): > 100 µM
CC50 (SF-539): > 100 µM
GI50 (SK-MEL-2): 24 µM
LC50 (SK-MEL-2): > 100 µM
TGI (SK-MEL-2): 69 µM
GI50 (UACC-257): < 0.01 µM
LC50 (UACC-257): > 100 µM
TGI (UACC-257): 31 µM
GI50 (MCF7): 23 µM
TGI (MCF7): > 100 µM
CC50 (MCF7): > 100 µM
GI50 (T47D): 11 µM
LC50 (T47D): > 100 µM
TGI (T47D): 38 µM
GI50 [1]: 33.9 µM
TGI [1]: 71.5 µM
GI50 (NSCLC): 25.6 µM
TGI (NSCLC): 75.3 µM
GI50 [2]: 35.4 µM
TGI [2]: 90 µM
GI50 [3]: 27.4 µM
TGI [3]: 85.8 µM
GI50 [4]: 35.5 µM
TGI [4]: 62.1 µM
GI50 [5]: 27.4 µM
TGI [5]: 74.4 µM
GI50 [6]: 32.1 µM
TGI [6]: 86.7 µM
GI50 [7]: 27.2 µM
TGI [7]: 73.3 µM
GI50 [8]: 24.5 µM
TGI [8]: 72.5 µM

O=C(Nc1ccc(I)cc1C(=O)Nc1ccc(O)cc1)c1cccs1
GI50 (HL-60(TB)): 8 µM
TGI (HL-60(TB)): 37 µM
CC50 (HL-60(TB)): > 100 µM
GI50 (K562): 24 µM
LC50 (concentration killing 50% of cells) (K562): > 100 µM
TGI (K562): > 100 µM
GI50 (RPMI-8226): 3 µM
TGI (RPMI-8226): 18 µM
CC50 (RPMI-8226): 57 µM
GI50 (SF-539): < 0.01 µM
TGI (SF-539): 15 µM
CC50 (SF-539): 62 µM
GI50 (SK-MEL-2): 16 µM
LC50 (SK-MEL-2): 57 µM
TGI (SK-MEL-2): 30 µM
GI50 (UACC-257): < 0.01 µM
LC50 (UACC-257): > 100 µM
TGI (UACC-257): 22 µM
GI50 (MCF7): 12 µM
TGI (MCF7): 33 µM
CC50 (MCF7): 94 µM
GI50 (T47D): 2 µM
LC50 (T47D): 50 µM
TGI (T47D): 11 µM
GI50 [1]: 11.5 µM
TGI [1]: 60.6 µM
CC50 [1]: 91 µM
GI50 (NSCLC): 13.5 µM
LC50 (concentration killing 50% of cells) (NSCLC): 74.6 µM
TGI (NSCLC): 33.1 µM
GI50 [2]: 15.2 µM
LC50 [2]: 74.6 µM
TGI [2]: 34.5 µM
GI50 [3]: 12.2 µM
TGI [3]: 32.4 µM
CC50 [3]: 77.6 µM
GI50 [4]: 11.1 µM
LC50 (lethal concentration 50%) [4]: 63.8 µM
TGI [4]: 26.9 µM
GI50 [5]: 13.3 µM
LC50 [5]: 72.5 µM
TGI [5]: 35.4 µM
GI50 [6]: 13.2 µM
TGI [6]: 29.3 µM
CC50 [6]: 64.1 µM
GI50 [7]: 8.7 µM
TGI [7]: 21.1 µM
CC50 [7]: 45.8 µM
GI50 [8]: 11.9 µM
LC50 [8]: 79.4 µM
TGI [8]: 36.8 µM

NS(=O)(=O)c1ccc(CNc2nc(-c3cccs3)nc3ccc(I)cc23)cc1
GI50 (CCRF-CEM): 22 µM
TGI (CCRF-CEM): 60 µM
CC50 (CCRF-CEM): > 100 µM
GI50 (HL-60(TB)): 30 µM
TGI (HL-60(TB)): > 100 µM
CC50 (HL-60(TB)): > 100 µM
GI50 (K562): 37 µM
LC50 (concentration killing 50% of cells) (K562): > 100 µM
TGI (K562): > 100 µM
GI50 (RPMI-8226): 19 µM
TGI (RPMI-8226): 50 µM
CC50 (RPMI-8226): > 100 µM
GI50 (SF-539): 11 µM
TGI (SF-539): 31 µM
CC50 (SF-539): 85 µM
GI50 (SK-MEL-2): 18 µM
LC50 (SK-MEL-2): 61 µM
TGI (SK-MEL-2): 33 µM
GI50 (UACC-257): 14 µM
LC50 (UACC-257): 54 µM
TGI (UACC-257): 28 µM
GI50 (MCF7): 0.6 µM
TGI (MCF7): 16 µM
CC50 (MCF7): > 100 µM
GI50 (T47D): 0.2 µM
LC50 (T47D): 82 µM
TGI (T47D): 18 µM
GI50 [1]: 23.9 µM
TGI [1]: 72.3 µM
GI50 (NSCLC): 14.7 µM
LC50 (concentration killing 50% of cells) (NSCLC): 82.2 µM
TGI (NSCLC): 37 µM
GI50 [2]: 16.7 µM
LC50 [2]: 66.4 µM
TGI [2]: 37.3 µM
GI50 [3]: 18.2 µM
TGI [3]: 42.4 µM
CC50 [3]: 89 µM
GI50 [4]: 16 µM
LC50 (lethal concentration 50%) [4]: 58.3 µM
TGI [4]: 30.5 µM
GI50 [5]: 15.7 µM
LC50 [5]: 89.1 µM
TGI [5]: 42.6 µM
GI50 [6]: 13.6 µM
TGI [6]: 36.1 µM
CC50 [6]: 88.1 µM
GI50 [7]: 17.1 µM
TGI [7]: 41.8 µM
CC50 [7]: 80.8 µM
GI50 [8]: 12.3 µM
LC50 [8]: 80.8 µM
TGI [8]: 32.1 µM
